Compound activity deposited in PubChem by several laboratories.
CR mimetic SO: lowers age-related superoxide in aged yeast cells; superoxide response (% of plate mean), % at 10 µM; S. cerevisiae aged cells, superoxide DHE fluorescence; stronger effect = lower value; AID 2690; 330,000 compounds, 0.18% hits;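 active = superoxide response under a set limit, about three screen SD below normal, cut at about 65% in these data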;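 note: yeast aged for seven days with compound at 30 °C before DHE staining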
PvdQ acylase: P. aeruginosa PvdQ acylase inhibition; inhibition, % at 10 µM; purified PvdQ acylase, fluorescence plate reader; 340,000 compounds, 0.063% hits; in the data active = inhibition above about 30%, passing the limit was not always enough
VIM-2 inh: blocks Pseudomonas aeruginosa VIM-2 metallo-beta-lactamase; purified VIM-2, nitrocefin hydrolysis, epi-absorbance fluorescence; inhibition, % at 5.6 µM; 290,000 compounds, 0.89% hits; AID 1527;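 active = inhibition above the mean of all tested compounds plus 3 SD, cutoff set per screening run, cut at about 7.5% in these data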;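 note: red hydrolysis product quenches plate fluorescence so inhibitors raise well fluorescence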
IMP-1 inh: inhibitors of Pseudomonas aeruginosa IMP-1 metallo-beta-lactamase | purified IMP-1, nitrocefin hydrolysis, epi-absorbance fluorescence | inhibition, % at 5.6 µM | 290,000 compounds, 0.45% hits | AID 1556;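 active = inhibition above the mean plus 3 SD of all compounds in the same screening run, cut at about 4.5% in these data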
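System: Purified recombinant IMP-1 metallo-beta-lactamase enzyme | Measured by: Fluorescence quenching readout, ex 480/em 530 nm | Replication: Singlicate | Incubation: 15 min preincubation plus 25 min reaction at 25 °C | Evaluation: Percent inhibition from optical density relative to buffer-blank wells | Benchmarks: DMSO with and without IMP-1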
PHOSPHO1 inh: blocks human PHOSPHO1 phosphatase activity. Q8TCT1. recombinant PHOSPHO1, absorbance phosphatase assay. inhibition, % at 13.3 µM. 290,000 compounds, 1.1% hits. AID 1565; in the data active = inhibition above about 60%
Target sequence (Q8TCT1 whole entry, looked up): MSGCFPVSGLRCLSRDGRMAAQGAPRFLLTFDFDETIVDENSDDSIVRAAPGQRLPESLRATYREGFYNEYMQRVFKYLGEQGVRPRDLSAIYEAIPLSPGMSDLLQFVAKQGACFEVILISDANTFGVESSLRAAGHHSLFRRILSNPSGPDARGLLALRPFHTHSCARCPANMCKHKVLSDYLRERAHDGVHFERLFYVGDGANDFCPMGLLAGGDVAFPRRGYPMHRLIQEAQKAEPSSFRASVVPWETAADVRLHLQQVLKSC
Large screens that a line does not name were inactive. Shown are actives, neighbours in structure and some others; about 2.2% of the full set was active somewhere.

COC(=O)c1ccccc1NC(=O)c1sc(=S)n(C)c1N	PHOSPHO1 inh 90
CC[C@H](C)[C@@H](CN[C@H](C)CNC)NCCC(c1ccccc1)c1ccccc1	none
Cn1c(-c2sc3cc(C(F)(F)F)cnc3c2-c2cccnc2)n[nH]c1=S	PHOSPHO1 inh 92.0
Cc1ccc(/C=N/NC(=O)c2cccc(S(=O)(=O)N3CCOCC3)c2)o1	none
O=C(Nc1cccc(O)c1)c1ccc(NC(=O)C2CCCO2)cc1 (stereo not drawn)	none
Cc1nc(=O)c(-c2ccccc2)c(C)n1CC1CCCO1 (stereo not drawn)	none
Cc1cccc(C(C)C)c1NC(=O)COC(=O)CCN1C(=O)C2CC=CCC2C1=O (stereo not drawn)	PHOSPHO1 inh 70.2
O=C(Nc1ccc(NC(=S)NC(=O)c2ccco2)cc1)c1ccccc1	none
CCCNS(=O)(=O)c1ccc(OC)c(Cl)c1Cl	PvdQ acylase 39
CCCCc1cc(=O)oc2cc(OCC(=O)N3CCOCC3)ccc12	none
CCCCC(NC(=O)Cc1c(C)c2cc3c(-c4ccccc4)coc3c(C)c2oc1=O)C(=O)O (stereo not drawn)	VIM-2 inh 8.5
NC(=O)c1ccc(NC(=O)CCC(=O)c2cccs2)cc1	IMP-1 inh 5.0
CCCN1CCN(CCCNC(=O)C(CC)n2nc(C)c3sc4ccccc4c3c2=O)CC1 (stereo not drawn)	none
O=C1CSC(=S)N1/N=C/c1ccc(O)c(O)c1O	PHOSPHO1 inh 74
Clc1ccc2nc3c4ccccc4cnn3c2c1	PvdQ acylase 33
Cc1cc(=S)[nH]c2c(C)cccc12	PHOSPHO1 inh 98
Cc1ccccc1-n1nnnc1SCC(=O)c1c(N)n(C2CC2)c(=O)[nH]c1=O	none (no result: CR mimetic SO, VIM-2 inh, IMP-1 inh, PHOSPHO1 inh)
Cc1coc2c(C)c3oc(=O)c(CCC(=O)N4C[C@H]5C[C@@H](C4)c4cccc(=O)n4C5)c(C)c3cc12	VIM-2 inh 7.7
COc1ccc(N(C)S(=O)(=O)c2cccc(C(=O)Nc3cccc(C(=O)NC4CC4)c3)c2)cc1	none (no result: VIM-2 inh, IMP-1 inh, PHOSPHO1 inh)
Cc1cccc2cc(C#N)c(NCCCNS(=O)(=O)c3ccc(Cl)cc3)nc12	none
O=C(Cn1cc([N+](=O)[O-])cn1)N1CCCc2ccccc21	PHOSPHO1 inh 64
Cc1ccc(SCC(=O)Nc2ccccc2C(=O)O)cc1	none
CCOC(=O)N1CCN(CC(=O)Nc2c(C(=O)OC)[nH]c3ccccc23)CC1	none
O=C(c1ccc(Cl)cc1)N1CCN(S(=O)(=O)/C=C/c2ccccc2)CC1	none (no result: VIM-2 inh, IMP-1 inh, PHOSPHO1 inh)
O=c1[nH]c(CN2CCN(c3ccc(O)cc3)CC2)nc2scc(-c3ccc(Cl)cc3)c12	none
O=C(C[n+]1cccc(O)c1)NCc1ccc(Cl)cc1	none
CC(=O)Nc1nnc(CCN2CCCCC2)s1	none
Cc1ccc(Cn2nnc3c(=O)[nH]c(C4CCN(S(=O)(=O)c5ccc(F)cc5)CC4)nc32)cc1	IMP-1 inh 18
O=C1CSC(=S)N1/N=C/c1cc(Br)ccc1O	none (no result: PvdQ acylase)
Cc1ccc(-n2ncc3c(NCCCOC(C)C)ncnc32)c(C)c1	none (no result: PHOSPHO1 inh)
COCc1cc(CNC(=O)C2CCC(=O)N(Cc3ccccc3OC)C2)[nH]n1 (stereo not drawn)	none
N#CCC(=O)Nc1ccc(C(=O)OCC(=O)N2CCN(C(=O)c3ccco3)CC2)cc1	none (no result: VIM-2 inh, IMP-1 inh, PHOSPHO1 inh)
CN(C)Cc1c(-c2ccc(Cl)cc2)nc2ccc(Cl)cn12	none
Cn1c(SCC(=O)n2c3c(c4ccccc42)CCCC3)nnc1-c1ccccc1	VIM-2 inh 8.7
O=C(O)COc1ccccc1C(Nc1cccnc1)c1cc(Cl)c2cccnc2c1O (stereo not drawn)	PHOSPHO1 inh 84.0 (no result: CR mimetic SO)
O=S(=O)(c1ccc(OCC(O)CNCc2ccco2)c(Cl)c1)N1CCOCC1 (stereo not drawn)	none
CCCCSc1nnc2c(n1)OC(C(=O)c1ccccc1)Nc1ccccc1-2 (stereo not drawn)	PHOSPHO1 inh 90.2 (no result: CR mimetic SO, PvdQ acylase)
Cc1ccc2c(nc3s/c(=C/c4cccs4)c(=O)n32)c1C	none (no result: CR mimetic SO, VIM-2 inh, IMP-1 inh)
Nc1nc(-c2ccco2)cs1	PHOSPHO1 inh 93
S=c1[nH]nc(-c2c[nH]c3ccccc23)o1	none
Cc1c(O)nc(SCC(=O)Nc2ccc3c4c(cccc24)CC3)n(-c2ccc(F)cc2)c1=O	none
Cn1c(-c2sc3cc(C(F)(F)F)cnc3c2-c2ccccn2)n[nH]c1=S	none
Cc1ccc(C)n1-c1cccc(C(=O)O)c1	PHOSPHO1 inh 79 (no result: PvdQ acylase, VIM-2 inh, IMP-1 inh)
CCOc1ccc(N)c(SSc2cc(OCC)ccc2N)c1	PHOSPHO1 inh 67
O=C(O)CC12CSc3[nH]c(=O)sc3C1c1ccccc1OC2=O (stereo not drawn)	IMP-1 inh 6.4 (no result: PvdQ acylase)
CCOc1ccc(C(=O)NCC(=O)OCc2cc([N+](=O)[O-])cc3c2OCOC3)cc1OCC	none
CC(=O)Nc1cccc(-c2cnc(N)c(C(=O)c3cccnc3)n2)c1	none (no result: VIM-2 inh, IMP-1 inh, PHOSPHO1 inh)
COc1ccc(CCNc2nc(-c3sc(C)nc3C)cs2)cc1OC	PHOSPHO1 inh 80
O=c1[nH]c2ccccc2nc1/C=C/c1ccc(Cl)cc1	none
COc1ccc(C(=O)Nc2nnc(-c3ccco3)s2)cc1	IMP-1 inh 7.3, PHOSPHO1 inh 73
O=C1C([N+](=O)[O-])=C(O)c2cccc3cccc1c23	none (no result: PvdQ acylase)
COc1cc(NC(=O)c2cc3nc(C4CC4)cc(C(F)(F)F)n3n2)c(OC)cc1Cl	PHOSPHO1 inh 60
CC(C)n1c(-c2ccccc2F)n[nH]c1=S	IMP-1 inh 5.0
C[C@@]12C(=O)OC(=O)[C@]1(C)C1CCC2O1	CR mimetic SO 51 (no result: VIM-2 inh, IMP-1 inh, PHOSPHO1 inh)
Cc1cccc(-n2c(C)c(C)c3c(N)ncnc32)c1	none
O=C(NC1CCCCC1)c1cccnc1Sc1ccccc1	none
CC(=O)c1ccc2c(c1)C1C=CCC1C(c1ccncc1)N2 (stereo not drawn)	none
OC1CCN(c2c3c(nc4cc(-c5ccc(F)cc5)nn24)CCC3)CC1	none
CCOC(=O)c1cc(C#N)c(SCC(=O)c2cc(C#N)c(SC)nc2C)[nH]c1=O	PHOSPHO1 inh 98
CCOC(=O)C1CSc2[nH]c(=O)sc2C1c1ccccc1 (stereo not drawn)	PHOSPHO1 inh 93
Cc1ccc(-n2c(SCc3cc(=O)n4ccsc4n3)nnc2-c2cccnc2)c(C)c1	PHOSPHO1 inh 61.1
CCOC(=O)c1ccccc1NC(=O)C1CC(=O)N(C2CCCC2)C1 (stereo not drawn)	none (no result: CR mimetic SO, VIM-2 inh, IMP-1 inh, PHOSPHO1 inh)
O=C(NCCc1ccc(O)c(O)c1)C1COc2ccccc2O1 (stereo not drawn)	none
CCOC(=O)c1cc(C#N)c(SCC(N)=O)[nH]c1=O	none
COC(=O)C(C)Sc1n[nH]c(=S)s1 (stereo not drawn)	PHOSPHO1 inh 102.3
Cc1ccc2[nH]c(=O)c(CNC(C)C)cc2c1	PHOSPHO1 inh 62
Cc1cc(C)n2nc(C(=O)Nc3ccc4c(c3)OCO4)cc2n1	IMP-1 inh 4.7
